To fix the notation:
B1: DG_Ala mut: V105A/F108A/L112A/L114A/L115A (protein)
chain: METDESPSPLPCGPAGEAVMESRARPFQALPREQSPPPPLQTSSGAEVMDVGSGGDGQSELPAEDPFNFYGASLLSKGSFSKGRLLIDPNCSGHSPRTARHAPAARKASPDAKAAKDVKISVSFTESCRSKDRKVLYTGAERDVRAECGLLLSPVSGDVHACPFGGSVGDGVGIGGESADKKDEENELDQEKRVEYAVLDELEDFTDNLELDEEGAGGFTAKAIVQRDRVDEEALNFPYEDDFDNDVDALLEEGLCAPKKRRTEEKYGGDSDHPSDGETSVQPMMTKIKTVLKSRGRPPTEPLPDGWIMTFHNSGVPVYLHRESRVVTWSRPYFLGTGSIRKHDPPLSSIPCLHYKKMKDNEEREQSSDLTPSGDVSPVKPLSRSAELEFPLDEPDSMGADPGPPDEKDPLGAEAAPGALGQVKAKVEVCKDESVDLEEFRSYLEKRFDFEQVTVKKFRTWAERRQFNREMKRKQAESERPILPANQKLITLSVQDAPTKKEFVINPNGKSEVCILHEYMQRVLKVRPVYNFFECENPSEPFGASVTIDGVTYGSGTASSKKLAKNKAARATLEILIPDFVKQTSEEKPKDSEELEYFNHISIEDSRVYELTSKAGLLSPYQILHECLKRNHGMGDTSIKFEVVPGKNQKSEYVMACGKHTVRGWCKNKRVGKQLASQKILQLLHPHVKNWGSLLRMYGRESSKMVKQETSDKSVIELQQYAKKNKPNLHILSKLQEEMKRLAEEREETRKKPKMSIVASAQPGGEPLCTVDV
B2: DG115–773: 1–114 aa of DGCR8 was deleted (protein)
chain: LKDVKISVSFTESCRSKDRKVLYTGAERDVRAECGLLLSPVSGDVHACPFGGSVGDGVGIGGESADKKDEENELDQEKRVEYAVLDELEDFTDNLELDEEGAGGFTAKAIVQRDRVDEEALNFPYEDDFDNDVDALLEEGLCAPKKRRTEEKYGGDSDHPSDGETSVQPMMTKIKTVLKSRGRPPTEPLPDGWIMTFHNSGVPVYLHRESRVVTWSRPYFLGTGSIRKHDPPLSSIPCLHYKKMKDNEEREQSSDLTPSGDVSPVKPLSRSAELEFPLDEPDSMGADPGPPDEKDPLGAEAAPGALGQVKAKVEVCKDESVDLEEFRSYLEKRFDFEQVTVKKFRTWAERRQFNREMKRKQAESERPILPANQKLITLSVQDAPTKKEFVINPNGKSEVCILHEYMQRVLKVRPVYNFFECENPSEPFGASVTIDGVTYGSGTASSKKLAKNKAARATLEILIPDFVKQTSEEKPKDSEELEYFNHISIEDSRVYELTSKAGLLSPYQILHECLKRNHGMGDTSIKFEVVPGKNQKSEYVMACGKHTVRGWCKNKRVGKQLASQKILQLLHPHVKNWGSLLRMYGRESSKMVKQETSDKSVIELQQYAKKNKPNLHILSKLQEEMKRLAEEREETRKKPKMSIVASAQPGGEPLCTVDV
B3: Deletion of the N-terminus of DGCR8 (1–275 aa): DGCR8 with deletion of 1–275 aa (protein, UniProt Q8WYQ5 276-773, looked up, fragment)
chain: DGETSVQPMMTKIKTVLKSRGRPPTEPLPDGWIMTFHNSGVPVYLHRESRVVTWSRPYFLGTGSIRKHDPPLSSIPCLHYKKMKDNEEREQSSDLTPSGDVSPVKPLSRSAELEFPLDEPDSMGADPGPPDEKDPLGAEAAPGALGQVKAKVEVCKDESVDLEEFRSYLEKRFDFEQVTVKKFRTWAERRQFNREMKRKQAESERPILPANQKLITLSVQDAPTKKEFVINPNGKSEVCILHEYMQRVLKVRPVYNFFECENPSEPFGASVTIDGVTYGSGTASSKKLAKNKAARATLEILIPDFVKQTSEEKPKDSEELEYFNHISIEDSRVYELTSKAGLLSPYQILHECLKRNHGMGDTSIKFEVVPGKNQKSEYVMACGKHTVRGWCKNKRVGKQLASQKILQLLHPHVKNWGSLLRMYGRESSKMVKQETSDKSVIELQQYAKKNKPNLHILSKLQEEMKRLAEEREETRKKPKMSIVASAQPGGEPLCTVDV
B4: DGΔ96–115: 96–115 aa of DGCR8 was removed (protein)
chain: METDESPSPLPCGPAGEAVMESRARPFQALPREQSPPPPLQTSSGAEVMDVGSGGDGQSELPAEDPFNFYGASLLSKGSFSKGRLLIDPNCSGHSKDVKISVSFTESCRSKDRKVLYTGAERDVRAECGLLLSPVSGDVHACPFGGSVGDGVGIGGESADKKDEENELDQEKRVEYAVLDELEDFTDNLELDEEGAGGFTAKAIVQRDRVDEEALNFPYEDDFDNDVDALLEEGLCAPKKRRTEEKYGGDSDHPSDGETSVQPMMTKIKTVLKSRGRPPTEPLPDGWIMTFHNSGVPVYLHRESRVVTWSRPYFLGTGSIRKHDPPLSSIPCLHYKKMKDNEEREQSSDLTPSGDVSPVKPLSRSAELEFPLDEPDSMGADPGPPDEKDPLGAEAAPGALGQVKAKVEVCKDESVDLEEFRSYLEKRFDFEQVTVKKFRTWAERRQFNREMKRKQAESERPILPANQKLITLSVQDAPTKKEFVINPNGKSEVCILHEYMQRVLKVRPVYNFFECENPSEPFGASVTIDGVTYGSGTASSKKLAKNKAARATLEILIPDFVKQTSEEKPKDSEELEYFNHISIEDSRVYELTSKAGLLSPYQILHECLKRNHGMGDTSIKFEVVPGKNQKSEYVMACGKHTVRGWCKNKRVGKQLASQKILQLLHPHVKNWGSLLRMYGRESSKMVKQETSDKSVIELQQYAKKNKPNLHILSKLQEEMKRLAEEREETRKKPKMSIVASAQPGGEPLCTVDV

The test system of this test is ERH. Kind of test: Co-immunoprecipitation and Western blot of DGCR8 mutants and fragments with ERH. It counts as binding, human. As to conditions: co-IP / Western blot, overexpressed DGCR8 mutants, HEK293E, RNase A. The gist of the method: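 HEK293E cells at 50% confluence were transfected with 5 μg total of Flag-, HA- or myc-tagged plasmids using branched/linear PEI (1:1) and harvested after 2 days. Anti-Flag, anti-HA or protein G-bound anti-myc beads were incubated with lysate 1–2 h at 4°C, washed three times and eluted in SDS buffer for western blot.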
(In western blotting, separated proteins are transferred to a membrane and probed.)
With B1, the “interaction with ERH” value is recorded as “impaired in ERH binding”.

B2: the “interaction with ERH” value is “could not pull down ERH”. Under B3 stands “abrogated the interaction”; under B4, “could not pull down ERH”.

These data come from article PMC7641749 (Nucleic Acids Research, 2020).
